According to ChEMBL document CHEMBL1155153, “Measurement of voriconazole activity against Candida albicans, C. glabrata, and C. parapsilosis isolates using time-kill methods validated by high-performance liquid chromatography” (2007):
Values after ≈ are worked out from the molar mass of the structure shown.

Key:
Format in all cases: functional
Candida albicans [1] = test: Antifungal activity against Candida albicans ATCC 90029 assessed as maximum log cell kill at 4 times MIC after 24 hrs by time-kill method
Candida parapsilosis [2] = test: Antifungal activity against Candida parapsilosis isolate 2 assessed as maximum log cell kill at 4 times MIC after 24 hrs by time-kill method
How it was run: (§1)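 Bloodstream isolate colonies from 48-h Sabouraud dextrose agar cultures were suspended in sterile water. […] Samples taken 0–72 h were plated for CFU. Value is the maximum log difference from drug-free control per time window. Run in duplicate.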

Nakaseomyces glabratus [3] = test: Antifungal activity against Candida glabrata isolate 1 assessed as maximum log cell kill at 4 times MIC after 24 to 48 hrs by time-kill method
Nakaseomyces glabratus [4] = test: Antifungal activity against Candida glabrata isolate 1 by Etest
How it was run: (§2)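 MIC by Etest, checked against the CLSI (NCCLS M27-A2) broth microdilution method. Both methods agreed within twofold.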

Nakaseomyces glabratus [5] = test: Antifungal activity against Candida glabrata isolate 1 assessed as maximum log cell kill at MIC after >48 hrs by time-kill method
Candida parapsilosis [6] = test: Antifungal activity against Candida parapsilosis isolate 1 by Etest; conditions: Lodderomyces parapsilosis; how it was run: as §2
Candida parapsilosis [7] = test: Antifungal activity against Candida parapsilosis isolate 1 assessed as maximum log cell kill at 4 times MIC after 24 hrs by time-kill method
Candida parapsilosis [8] = test: Antifungal activity against Candida parapsilosis isolate 1 assessed as maximum log cell kill at 4 times MIC after 24 to 48 hrs by time-kill method
Nakaseomyces glabratus [9] = test: Antifungal activity against Candida glabrata isolate 2 assessed as maximum log cell kill at MIC after 24 to 48 hrs by time-kill method
Nakaseomyces glabratus [10] = test: Antifungal activity against Candida glabrata isolate 2 assessed as maximum log cell kill at 4 times MIC after >48 hrs by time-kill method
Candida albicans [11] = test: Antifungal activity against Candida albicans ATCC 90029 assessed as maximum log cell kill at 4 times MIC after >48 hrs by time-kill method
Candida albicans [12] = test: Antifungal activity against Candida albicans SC5314 assessed as maximum log cell kill at 16 times MIC after 24 to 48 hrs by time-kill method
Candida albicans [13] = test: Antifungal activity against Candida albicans SC5314 assessed as maximum log cell kill at 16 times MIC after 24 hrs by time-kill method
Candida parapsilosis [14] = test: Antifungal activity against Candida parapsilosis isolate 1 assessed as maximum log cell kill at 16 times MIC after 24 hrs by time-kill method
Nakaseomyces glabratus [15] = test: Antifungal activity against Candida glabrata isolate 2 by Etest; how it was run: as §2
Candida parapsilosis [16] = test: Antifungal activity against Candida parapsilosis isolate 2 assessed as maximum log cell kill at 16 times MIC after 24 hrs by time-kill method
Candida albicans [17] = test: Antifungal activity against Candida albicans SC5314 assessed as maximum log cell kill at 4 times MIC after 24 hrs by time-kill method
Candida parapsilosis [18] = test: Antifungal activity against Candida parapsilosis isolate 1 assessed as maximum log cell kill at MIC after 24 hrs by time-kill method
Nakaseomyces glabratus [19] = test: Antifungal activity against Candida glabrata isolate 1 assessed as maximum log cell kill at 16 times MIC after 24 to 48 hrs by time-kill method
Candida parapsilosis [20] = test: Antifungal activity against Candida parapsilosis isolate 2 assessed as maximum log cell kill at MIC after >48 hrs by time-kill method; how it was run: as §1
Candida parapsilosis [21] = test: Antifungal activity against Candida parapsilosis isolate 2 assessed as maximum log cell kill at 4 times MIC after >48 hrs by time-kill method; how it was run: as §1
Nakaseomyces glabratus [22] = test: Antifungal activity against Candida glabrata isolate 2 assessed as maximum log cell kill at 16 times MIC after 24 hrs by time-kill method
Candida parapsilosis [23] = test: Antifungal activity against Candida parapsilosis isolate 2 assessed as maximum log cell kill at 4 times MIC after 24 to 48 hrs by time-kill method; how it was run: as §1
Candida parapsilosis [24] = test: Antifungal activity against Candida parapsilosis isolate 2 assessed as maximum log cell kill at 16 times MIC after >48 hrs by time-kill method
Nakaseomyces glabratus [25] = test: Antifungal activity against Candida glabrata isolate 1 assessed as maximum log cell kill at 16 times MIC after 24 hrs by time-kill method
Nakaseomyces glabratus [26] = test: Antifungal activity against Candida glabrata isolate 1 assessed as maximum log cell kill at 4 times MIC after 24 hrs by time-kill method
Nakaseomyces glabratus [27] = test: Antifungal activity against Candida glabrata isolate 1 assessed as maximum log cell kill at 4 times MIC after >48 hrs by time-kill method
Candida parapsilosis [28] = test: Antifungal activity against Candida parapsilosis isolate 1 assessed as maximum log cell kill at 4 times MIC after >48 hrs by time-kill method
Candida albicans [29] = test: Antifungal activity against Candida albicans SC5314 assessed as maximum log cell kill at MIC after 24 hrs by time-kill method
Nakaseomyces glabratus [30] = test: Antifungal activity against Candida glabrata isolate 1 assessed as maximum log cell kill at 16 times MIC after >48 hrs by time-kill method
Nakaseomyces glabratus [31] = test: Antifungal activity against Candida glabrata isolate 2 assessed as maximum log cell kill at MIC after 24 hrs by time-kill method
Candida parapsilosis [32] = test: Antifungal activity against Candida parapsilosis isolate 2 assessed as maximum log cell kill at 16 times MIC after 24 to 48 hrs by time-kill method
Candida albicans [33] = test: Antifungal activity against Candida albicans ATCC 90029 assessed as maximum log cell kill at 16 times MIC after >48 hrs by time-kill method
Candida albicans [34] = test: Antifungal activity against Candida albicans SC5314 by Etest; how it was run: as §2
Candida albicans [35] = test: Antifungal activity against Candida albicans ATCC 90029 assessed as maximum log cell kill at 16 times MIC after 24 hrs by time-kill method
Candida albicans [36] = test: Antifungal activity against Candida albicans ATCC 90029 assessed as maximum log cell kill at 16 times MIC after 24 to 48 hrs by time-kill method
Candida parapsilosis [37] = test: Antifungal activity against Candida parapsilosis isolate 1 assessed as maximum log cell kill at 16 times MIC after >48 hrs by time-kill method
Candida parapsilosis [38] = test: Antifungal activity against Candida parapsilosis isolate 2 assessed as maximum log cell kill at MIC after 24 to 48 hrs by time-kill method; how it was run: as §1
Candida albicans [39] = test: Antifungal activity against Candida albicans SC5314 assessed as maximum log cell kill at 4 times MIC after 24 to 48 hrs by time-kill method
Candida albicans [40] = test: Antifungal activity against Candida albicans ATCC 90029 assessed as maximum log cell kill at MIC after >48 hrs by time-kill method
Candida parapsilosis [41] = test: Antifungal activity against Candida parapsilosis isolate 2 assessed as maximum log cell kill at MIC after 24 hrs by time-kill method; how it was run: as §1
Candida parapsilosis [42] = test: Antifungal activity against Candida parapsilosis isolate 1 assessed as maximum log cell kill at MIC after 24 to 48 hrs by time-kill method
Nakaseomyces glabratus [43] = test: Antifungal activity against Candida glabrata isolate 1 assessed as maximum log cell kill at MIC after 24 to 48 hrs by time-kill method
Candida albicans [44] = test: Antifungal activity against Candida albicans ATCC 90029 assessed as maximum log cell kill at 4 times MIC after 24 to 48 hrs by time-kill method
Candida albicans [45] = test: Antifungal activity against Candida albicans ATCC 90029 by Etest; how it was run: as §2
Nakaseomyces glabratus [46] = test: Antifungal activity against Candida glabrata isolate 2 assessed as maximum log cell kill at 16 times MIC after >48 hrs by time-kill method
Candida albicans [47] = test: Antifungal activity against Candida albicans ATCC 90029 assessed as maximum log cell kill at MIC after 24 to 48 hrs by time-kill method
Candida parapsilosis [48] = test: Antifungal activity against Candida parapsilosis isolate 1 assessed as maximum log cell kill at MIC after >48 hrs by time-kill method
Nakaseomyces glabratus [49] = test: Antifungal activity against Candida glabrata isolate 1 assessed as maximum log cell kill at MIC after 24 hrs by time-kill method
Candida parapsilosis [50] = test: Antifungal activity against Candida parapsilosis isolate 1 assessed as maximum log cell kill at 16 times MIC after 24 to 48 hrs by time-kill method
Candida parapsilosis [51] = test: Antifungal activity against Candida parapsilosis isolate 2 by Etest; conditions: Lodderomyces parapsilosis
Nakaseomyces glabratus [52] = test: Antifungal activity against Candida glabrata isolate 2 assessed as maximum log cell kill at 4 times MIC after 24 hrs by time-kill method
Nakaseomyces glabratus [53] = test: Antifungal activity against Candida glabrata isolate 2 assessed as maximum log cell kill at MIC after >48 hrs by time-kill method
Nakaseomyces glabratus [54] = test: Antifungal activity against Candida glabrata isolate 2 assessed as maximum log cell kill at 16 times MIC after 24 to 48 hrs by time-kill method
Candida albicans [55] = test: Antifungal activity against Candida albicans ATCC 90029 assessed as maximum log cell kill at MIC after 24 hrs by time-kill method
Nakaseomyces glabratus [56] = test: Antifungal activity against Candida glabrata isolate 2 assessed as maximum log cell kill at 4 times MIC after 24 to 48 hrs by time-kill method
Candida albicans [57] = test: Antifungal activity against Candida albicans SC5314 assessed as maximum log cell kill at MIC after 24 to 48 hrs by time-kill method

Question: With `C[C@@H](c1ncncc1F)[C@](O)(Cn1cncn1)c1ccc(F)cc1F` [VORICONAZOLE] as the molecule, how does the LCK (Candida albicans [1]) read?
Answer: -1.34

Question: What about the LCK (Candida parapsilosis [2]) of the same molecule?
Answer: -2.7

Question: And the LCK (Nakaseomyces glabratus [3])?
Answer: -0.78

Question: What about the MIC (Nakaseomyces glabratus [4]) of the same molecule?
Answer: 0.19 µg/mL (≈ 0.544 µM)

Question: And the LCK (Nakaseomyces glabratus [5])?
Answer: -0.99

Question: What about the MIC (Candida parapsilosis [6]) of the same molecule?
Answer: 0.008 µg/mL (≈ 0.0229 µM)

Question: And the LCK (Candida parapsilosis [7])?
Answer: -1.64

Question: And the LCK (Candida parapsilosis [8])?
Answer: -2.67

Question: What about the LCK (Nakaseomyces glabratus [9]) of the same molecule?
Answer: -2.23

Question: What about the LCK (Nakaseomyces glabratus [10]) of the same molecule?
Answer: -2.99

Question: What about the LCK (Candida albicans [11]) of the same molecule?
Answer: -1.9

Question: And the LCK (Candida albicans [12])?
Answer: -0.58

Question: What about the LCK (Candida albicans [13]) of the same molecule?
Answer: -0.54

Question: And the LCK (Candida parapsilosis [14])?
Answer: -1.68

Question: And the MIC (Nakaseomyces glabratus [15])?
Answer: 0.032 µg/mL (≈ 0.0916 µM)

Question: What about the LCK (Candida parapsilosis [16]) of the same molecule?
Answer: -3.93

Question: What about the LCK (Candida albicans [17]) of the same molecule?
Answer: -0.51

Question: And the LCK (Candida parapsilosis [18])?
Answer: -0.99

Question: What about the LCK (Nakaseomyces glabratus [19]) of the same molecule?
Answer: -1

Question: And the LCK (Candida parapsilosis [20])?
Answer: -0.88

Question: And the LCK (Candida parapsilosis [21])?
Answer: -1.12

Question: And the LCK (Nakaseomyces glabratus [22])?
Answer: -1.15

Question: And the LCK (Candida parapsilosis [23])?
Answer: -2.13

Question: What about the LCK (Candida parapsilosis [24]) of the same molecule?
Answer: -4.15

Question: And the LCK (Nakaseomyces glabratus [25])?
Answer: -0.59

Question: What about the LCK (Nakaseomyces glabratus [26]) of the same molecule?
Answer: -0.49

Question: What about the LCK (Nakaseomyces glabratus [27]) of the same molecule?
Answer: -1.08

Question: And the LCK (Candida parapsilosis [28])?
Answer: -2.37

Question: What about the LCK (Candida albicans [29]) of the same molecule?
Answer: -0.61

Question: What about the LCK (Nakaseomyces glabratus [30]) of the same molecule?
Answer: -1.17

Question: And the LCK (Nakaseomyces glabratus [31])?
Answer: -1.02

Question: What about the LCK (Candida parapsilosis [32]) of the same molecule?
Answer: -3.94

Question: And the LCK (Candida albicans [33])?
Answer: -1.89

Question: And the MIC (Candida albicans [34])?
Answer: 0.012 µg/mL (≈ 0.0344 µM)

Question: What about the LCK (Candida albicans [35]) of the same molecule?
Answer: -1.34

Question: What about the LCK (Candida albicans [36]) of the same molecule?
Answer: -1.96

Question: And the LCK (Candida parapsilosis [37])?
Answer: -2.69

Question: What about the LCK (Candida parapsilosis [38]) of the same molecule?
Answer: -1.03

Question: And the LCK (Candida albicans [39])?
Answer: -0.53

Question: What about the LCK (Candida albicans [40]) of the same molecule?
Answer: -1.63

Question: What about the LCK (Candida parapsilosis [41]) of the same molecule?
Answer: -1.86

Question: And the LCK (Candida parapsilosis [42])?
Answer: -0.91

Question: And the LCK (Nakaseomyces glabratus [43])?
Answer: -0.74

Question: And the LCK (Candida albicans [44])?
Answer: -1.84

Question: What about the MIC (Candida albicans [45]) of the same molecule?
Answer: 0.008 µg/mL (≈ 0.0229 µM)

Question: What about the LCK (Nakaseomyces glabratus [46]) of the same molecule?
Answer: -3.02

Question: What about the LCK (Candida albicans [47]) of the same molecule?
Answer: -1.77

Question: What about the LCK (Candida parapsilosis [48]) of the same molecule?
Answer: -0.67

Question: And the LCK (Nakaseomyces glabratus [49])?
Answer: -0.43

Question: What about the LCK (Candida parapsilosis [50]) of the same molecule?
Answer: -2.74

Question: And the MIC (Candida parapsilosis [51])?
Answer: 0.016 µg/mL (≈ 0.0458 µM)

Question: And the LCK (Nakaseomyces glabratus [52])?
Answer: -1.1

Question: And the LCK (Nakaseomyces glabratus [53])?
Answer: -2.78

Question: What about the LCK (Nakaseomyces glabratus [54]) of the same molecule?
Answer: -2.49

Question: And the LCK (Candida albicans [55])?
Answer: -1.23

Question: And the LCK (Nakaseomyces glabratus [56])?
Answer: -2.39

Question: What about the LCK (Candida albicans [57]) of the same molecule?
Answer: -0.56
